Source: ChEMBL document CHEMBL4033718, “A novel serine racemase inhibitor suppresses neuronal over-activation in vivo” (Bioorg Med Chem, 2017)

Target: T1, Serine racemase (Mus musculus) (UniProt Q9QZX7)
T1 sequence (whole entry): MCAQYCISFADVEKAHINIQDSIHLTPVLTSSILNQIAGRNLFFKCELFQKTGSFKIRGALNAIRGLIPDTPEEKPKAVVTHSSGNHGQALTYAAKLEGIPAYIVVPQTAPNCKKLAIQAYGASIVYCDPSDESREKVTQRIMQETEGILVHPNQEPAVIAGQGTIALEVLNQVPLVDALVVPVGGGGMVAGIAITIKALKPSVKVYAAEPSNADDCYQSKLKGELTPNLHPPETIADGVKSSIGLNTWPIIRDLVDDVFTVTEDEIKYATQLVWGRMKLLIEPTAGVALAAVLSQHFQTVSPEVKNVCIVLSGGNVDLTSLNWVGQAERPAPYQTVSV
Assay: Inhibition of mouse serine racemase assessed as remaining enzyme activity by measuring D-serine production using L-serine as substrate at 1 mM incubated for > 8 hrs
Summary of the method: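 Recombinant mouse Srr, 1.25 µg, in 100 mM HEPES pH 8.0 with PLP, 1 mM MgCl2, 5 mM DTT, 1 mM ATP, 20 mM L-Ser and 1 mM inhibitor. Product derivatized with 0.05% DNP in 2 M HCl for 5 min at 30 °C, then EtOH and 10 M NaOH added. A515 read after 10 min at room temperature.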

Row | SMILES | Activity [%]
1 | Cc1ccc(/C=C/S(=O)(=O)NCC(=O)OCc2ccc(Cl)c(Cl)c2)cc1 | 32
2 | O=C(COc1ccc(Cl)cc1)NCC(=O)Nc1ccc(F)c(F)c1F | 35
3 | Cc1ccc(CNC(=O)NCCNS(=O)(=O)c2cccc(Cl)c2)cc1 | 36

Organism: Homo sapiens
Assay: Inhibition of human serine racemase C2D2 mutant assessed as remaining enzyme activity by measuring D-serine production using L-serine as substrate at 1 mM incubated for > 8 hrs
Summary of the method: (§1)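 Recombinant human SRR C2D2 mutant, 8 µg, in 100 mM HEPES pH 8.0 with PLP, 1 mM MgCl2, 5 mM DTT, 1 mM ATP and 20 mM L-Ser. Product derivatized with 0.05% DNP in 2 M HCl for 5 min at 30 °C, then EtOH and 10 M NaOH added. Absorbance at 515 nm read after 10 min at room temperature.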

Row | SMILES | Activity [%]
4 | O=C(O)CC(=O)O [MALONIC ACID] | 63
5 | O=C(/C=C/c1c(F)cc(F)cc1F)NC(=S)NNC(=O)Cc1cccs1 | 39
6 | O=C(/C=C/c1cc(Br)cc(Br)c1)NC(=S)NNC(=O)Cc1ccc(F)cc1 | 54
7 | O=C(Cc1cc(F)cc(F)c1)NNC(=S)NC(=O)Cc1ccccc1 | 55
8 | O=C(Cc1cccs1)NNC(=S)NC(=O)Cc1ccccc1 | 61
9 | O=C(/C=C/c1ccc(Cl)cc1)NC(=S)NNC(=O)Cc1cccs1 | 23
10 | COc1cccc(OC)c1/C=C/C(=O)NC(=S)NNC(=O)Cc1cccs1 | 27
11 | COc1cccc(OC)c1/C=C/C(=O)NC(=S)NNC(=O)Cc1ccccc1 | 32
12 | O=C(/C=C/c1ccc(F)cc1)NC(=S)NNC(=O)Cc1ccccc1 | 45
13 | O=C(/C=C/c1ccc(C(F)(F)F)cc1)NC(=S)NNC(=O)Cc1cccs1 | 44
14 | CC(C)c1ccc(/C=C/C(=O)NC(=S)NNC(=O)Cc2cccs2)cc1 | 28
15 | O=C(Cc1c(F)cccc1F)NNC(=S)NC(=O)Cc1ccccc1 | 61
16 | Cc1ccc(/C=C/C(=O)NC(=S)NNC(=O)Cc2cccs2)cc1 | 24
17 | O=C(/C=C/c1ccc(F)cc1)NC(=S)NNC(=O)Cc1cccs1 | 22
18 | O=C(/C=C/c1c(F)cc(F)cc1F)NC(=S)NNC(=O)Cc1ccccc1 | 38
19 | COc1cccc(OC)c1/C=C/C(=O)NC(=S)NNC(=O)c1cccs1 | 31
20 | Cc1ccc(S(=O)(=O)Nc2ccccc2NC(=O)Nc2ccc(Cl)c(Cl)c2)cc1 | 77
21 | O=C(Cc1ccc(F)cc1)NNC(=S)NC(=O)Cc1ccc(F)cc1 | 49
22 | O=C(/C=C/c1cc(Br)cc(Br)c1)NC(=S)NNC(=O)CCc1ccccc1 | 44
23 | O=C(/C=C/c1cc(Br)cc(Br)c1)NC(=S)NNC(=O)Cc1ccccc1 | 20
24 | O=C(/C=C/c1ccc(F)cc1)NC(=S)NNC(=O)c1cccs1 | 46
25 | Cc1cccc(CC(=O)NNC(=S)NC(=O)Cc2ccccc2)c1 | 53
26 | O=C(Cc1ccc(F)cc1)NNC(=S)NC(=O)Cc1ccccc1 | 62
27 | Cc1ccc(/C=C/S(=O)(=O)NCC(=O)Nc2ccc(OCc3ccccc3)cc2)cc1 | 41

Target: not listed separately
Assay: Inhibition of human serine racemase C2D2 mutant assessed as remaining enzyme activity by measuring D-serine production using L-serine as substrate incubated for > 8 hrs
Summary of the method: as §1

Row | SMILES | IC50 [µM]
28 | O=C(O)CC(=O)O [MALONIC ACID] | 770
29 | Cc1ccc(S(=O)(=O)Nc2ccccc2NC(=O)Nc2ccc(Cl)c(Cl)c2)cc1 | 280
30 | O=C(/C=C/c1cc(Br)cc(Br)c1)NC(=S)NNC(=O)Cc1ccccc1 | 140
31 | Cc1ccc(/C=C/S(=O)(=O)NCC(=O)Nc2ccc(OCc3ccccc3)cc2)cc1 | 270

Test system: Mus musculus
Assay: In-vivo inhibition of SRR in Arc-LucTg HL mouse brain assessed as reduction in kainate-induced NMDA-type glutamate receptor activation by measuring decrease in bioluminescence signal at 15 mg/kg, po incubated for 3 hrs followed by kainate treatment measured after 2 hrs relative to control
Format: functional
Summary of the method: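 Arc-Luc Tg hairless mice, baseline-imaged, then dosed 15 mg/kg p.o. in PEG-400 (vehicle controls) under 1.5% isoflurane. Basal imaging 3 h later, then kainate 20 mg/kg i.p. in saline. Luciferin EF 150 mg/kg i.p. Images at 2, 4 and 6 h: 60 s, 4×4 binning, ear-to-eye ROI, strongest of about 5 reads. Fold change vs 0 h; two-tailed t test.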

Row | SMILES | fold change (FC)
32 | O=C(/C=C/c1cc(Br)cc(Br)c1)NC(=S)NNC(=O)Cc1ccccc1 | 1.4
